Most compounds without a hit are left out; they make up all but 2.8% or so of the library.
EP2 modulator: modulators of human EP2 prostaglandin E2 receptor; EP2-expressing cells, cAMP HTRF FRET, PGE2 co-stimulation; P43116; 0.83% of 260,000 active; induction, % at 25 µM;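 active = compounds whose cAMP rise, as percent of the full-agonist control response, exceeds 60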;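 note: rat C6 glioma line stably carrying human EP2 under a CMV promoter; the protocol text gives 20 µM as final concentration; 100% = response of wells given 1 µM PGE2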
NPY Y2 blocker: NPY-Y2 (human) receptor antagonism; P49146; NPY-Y2 expressing cells, antagonist mode; inhibition, % at 2.7 µM; 0.99% of 140,000 active; in the data active = inhibition above about 17%;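 note: 0% = vehicle with agonist challenge and 100% = reference antagonist with challenge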
NPY-Y2 PAM-ag: human NPY-Y2 potentiation or agonism, primary screen. P49146. cells expressing NPY-Y2, potentiator/agonist read-out. activation, % at 3.6 µM. 0.45% of 220,000 active; in the data active = activation above about 27%;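 note: cells stimulated with NPY near EC25 plus isoproterenol at EC100; 0% = vehicle plus submaximal agonist and 100% = vehicle plus saturating agonist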
NPY-Y1 antag: NPY-Y1 (human) receptor antagonism; 1% of 200,000 active; inhibition, % at 3.6 µM; HEK293-CNG Y1 cells, membrane potential fluorescence; NPY at EC95, then isoproterenol; AID 1040;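 active = inhibition above the campaign mean inhibition of all tested compounds plus 3 SD, cut at about 20% in these data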;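 note: 0% = DMSO wells given NPY plus isoproterenol and 100% = isoproterenol alone without NPY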
Target sequence (P25929 whole entry, looked up): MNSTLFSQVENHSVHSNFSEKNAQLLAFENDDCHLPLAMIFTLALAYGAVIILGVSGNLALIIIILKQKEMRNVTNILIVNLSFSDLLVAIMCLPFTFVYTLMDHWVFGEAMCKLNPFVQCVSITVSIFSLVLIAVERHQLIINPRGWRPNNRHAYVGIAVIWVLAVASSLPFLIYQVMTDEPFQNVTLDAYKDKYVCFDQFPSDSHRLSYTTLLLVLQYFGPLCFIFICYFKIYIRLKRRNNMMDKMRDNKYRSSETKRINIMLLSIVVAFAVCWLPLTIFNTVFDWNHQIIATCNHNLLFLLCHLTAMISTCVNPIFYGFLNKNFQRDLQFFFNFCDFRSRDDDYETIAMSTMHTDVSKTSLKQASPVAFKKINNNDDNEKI
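Test system: HEK293 cells co-expressing NPY Y1 receptor and cyclic-nucleotide gated channel; Also added: NPY (25 nM), isoproterenol (1 µM), Ro 20-1724 (25 µM); Compound dosing: one concentration, 3.6 µM, in 0.4% DMSO; Timing: dye 3 h, compound 60 min room temperature, stimulation 45 min; Technique: Membrane-potential fluorescent dye readout.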
NPY1 pot ag: human NPY-Y1 potentiation or agonism, primary screen; P25929; NPY-Y1 expressing cells, potentiator/agonist activation; activation, % at 3.6 µM; 0.37% of 220,000 active; AID 1304; in the data active = activation above about 33%, passing the limit was not always enough;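 note: cells stimulated with NPY at EC10 then isoproterenol at EC100; 0% = low agonist plus stimulus and 100% = saturating agonist plus stimulus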
PGE2 EP2 inh: blocks the human prostaglandin E2 receptor EP2. P43116. C6 glioma cells expressing human EP2, cAMP TR-FRET; cells stimulated with saturating PGE2. inhibition, % at 25 µM. 0.52% of 260,000 active;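 active = percent inhibition above 40 after rounding to a whole number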;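 note: rat C6 glioma host cells with rolipram phosphodiesterase inhibitor present; the protocol text gives 20 µM as final concentration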
The depositor's hits bear a star; / = no result shown; ! = a repeat was not active.

SMILES	EP2 modulator	NPY Y2 blocker	NPY-Y2 PAM-ag	NPY-Y1 antag	NPY1 pot ag	PGE2 EP2 inh
CCCC(=O)N1CCCC(c2nc3c(nnn3Cc3cc(C)ccc3C)c(=O)[nH]2)C1 (configuration not stated)	63.6*	/	/	/	/	15.1
N#C/C(=C\c1ccc([N+](=O)[O-])o1)c1nc2ccccc2[nH]1	-11.0	2.7	5.3	1.6	9.2	69.0*
Cc1ccccc1NC(=O)c1oc2ccccc2c1C	-51.2	/	/	/	/	10.6
CCCC(=O)Nc1c(C(=O)OCC)oc2ccccc12	18.1	/	-25.9	-1.4	11.0	7.5
CCOC(=O)C1=C(C)N(CCOC)C(=O)/C1=C\c1ccc(OC)c(OC)c1	-7.2	/	/	/	/	8.8
CCOC(=O)CSc1nc2c(sc(=S)n2-c2ccccc2OC)c(=O)n1Cc1ccco1	9.2	27.0*	-33.1	34.5*	8.4	4.6
Cc1cc2c(C)ccc(C)c2nc1SCC(=O)O	79.0*	/	/	/	/	13.6
NC(=O)CN(c1ccc(Cl)cc1)S(=O)(=O)c1ccccc1	17.6	2.6	-3.9	3.2	-20.6	7.5
CC(=O)c1cccc(Nc2nc(-c3cccc([N+](=O)[O-])c3)cs2)c1	10.6	-2.8	1.5	6.4	-5.0	3.5
COc1ccc(S(=O)(=O)N(Cc2ccc3c(c2)OCO3)Cc2cc3cccc(C)c3[nH]c2=O)cc1	-17.3	/	/	/	/	5.6
O=C(N/N=C/c1cn(-c2cccs2)nc1-c1ccccc1)c1ccccc1Cl	-27.4	-1.3	9.4	-3.4	11.1	6.9
CN1CC(c2ccccc2)C2(SC(=S)N(Cc3ccco3)C2=O)C12C(=O)Nc1ccccc12 (configuration not stated)	60.6*	6.0	-5.1	4.9	-21.2	8.7
O=C(O)c1cccc(NC(=S)NC(=O)c2ccc(-c3ccccc3)cc2)c1	-7.0	/	0.0	5.9	3.9	2.1
O=C(Nc1nccs1)c1ccc(S(=O)(=O)NCC2CCCCC2)cc1	-40.7	3.8	29.4	-15.7	42.1*	11.1
O=C(COc1ccccc1)Nc1ccccc1N1CCCCC1	63.8*!	10.8	-3.5	10.7	-61.0	11.4
O=C(NCc1ccco1)C(c1cccs1)N(C(=O)Cn1nnc2ccccc21)c1ccc(F)cc1 (configuration not stated)	17.5	/	/	/	/	13.2
Cc1ccc(NC(=O)/C(=C/c2ccco2)c2ccccc2)c(C)c1	64.8*	4.9	-12.4	4.3	-7.4	5.0
C=CCNC(=O)c1onc(CSc2ccc(Cl)cc2)c1C(=O)NCC=C	-20.0	/	/	/	/	2.1
CC(C)COC(=O)CNc1n[nH]c(=S)[nH]c1=O	-17.6	-0.9	-8.8	2.9	-10.4	133.3*
Cc1ccc(S(=O)(=O)Nc2ccccc2C(=O)c2ccc(C)c(C)c2)cc1	4.2	/	/	/	/	45.2*
N#Cc1nc(-c2ccc(OCc3ccccc3)cc2)oc1NCCCn1ccnc1	-56.9	1.8	-22.6	9.4	-4.8	39.8*
O=C(C(Sc1ccccc1)c1ccccc1)N1CCN(c2ccccc2F)CC1 (configuration not stated)	39.3	20.0*	-10.4	35.7*	-10.2	12.9
CC(=O)N(Cc1ccccc1)c1nc(-c2ccccc2)cs1	64.3*	/	-21.0	8.9	-6.2	7.6
C=CCOc1ccc2ccccc2c1CNCCCN1CCOCC1	2.6	20.1*	-18.4	20.8*	-19.5	/
CC(=O)CSc1ncnc2c1oc1ccccc12	62.5*	-1.3	4.4	-0.5	-7.5	15.5
SMILES	EP2 modulator	NPY Y2 blocker	NPY-Y2 PAM-ag	NPY-Y1 antag	NPY1 pot ag	PGE2 EP2 inh
O=C(Nc1cccc2ccccc12)c1ccc(Br)o1	-8.4	0.9	-7.4	1.3	-37.0	/
CCN(CC)S(=O)(=O)c1ccc(C)c(C(=O)Oc2cccc(-c3cnc4ccccc4n3)c2)c1	-9.4	4.0	-10.3	4.7	-0.2	6.1
COc1ccc(N=C2NN=C(c3ccc4c(c3)OCCO4)CS2)cc1	-1.8	0.1	21.2	-4.1	11.8	40.8*
COC(=O)c1sc2nc3c(c(-c4cccs4)c2c1N)CCCC3	64.2*	9.7	5.8	4.1	-11.9	10.0
OC(c1cc(-c2ccc(Cl)cc2)nc2ccccc12)C1CCCCN1 (configuration not stated)	-45.9	/	13.5	/	34.9	23.9
Cc1cccc(N2C(=O)C(Oc3ccc(Cl)cc3Cl)C2C=O)c1C (configuration not stated)	-1.9	-1.8	10.4	-0.3	54.0*	10.9
CCn1c2ccccc2c2nc3cc(OC)c(OC)cc3nc21	20.2	0.0	-0.4	2.1	15.3	13.3
Cc1cccc(C(=O)N(CCO)Cc2cc3cc4c(cc3[nH]c2=O)OCO4)c1	-16.4	/	/	/	/	21.9
CC(=O)Oc1ccc(N(c2ccccc2)S(=O)(=O)c2ccc(C)cc2)cc1	60.5*	/	10.4	2.2	3.4	8.7
Cc1cccc(OCC(=O)Nc2ccccc2N2CCOCC2)c1	29.6	/	/	/	/	9.8
CCOc1ccc2nc(NCCNC(=O)Nc3ccccc3C)c(C#N)cc2c1	28.2	/	/	/	/	12.5
c1cc2c3c(cccc3c1)NC1(CCCCCC1)N2	-26.5	0.4	8.7	0.6	15.5	7.4
Cc1cc2cc(CN(Cc3ccc4c(c3)OCO4)C(=O)Nc3ccc(F)cc3)c(=O)[nH]c2cc1C	13.9	/	/	/	/	6.7
O=c1[nH]c(=S)n(-c2ccccc2F)c(O)c1/C=C1\C=Nc2ccccc21	-99.0	/	/	/	/	116.2*
CCC(=O)CSc1nc2sc3c(c2c(=O)n1-c1ccc(OC)cc1)CCC3	20.2	/	/	/	/	14.2
CN(C)c1nc2c(c(=O)n(C)c(=O)n2C)n1Cc1ccc(Cl)cc1	-4.4	/	/	/	/	4.6
Cc1c(Cl)cccc1NC(=O)C[C@H]1Sc2ccccc2NC1=O	-44.0	/	/	/	/	59.9*
CN1[C@@H]2CC(OC(=O)[C@@H](CO)c3ccccc3)C[C@H]1[C@H]1O[C@H]12 (some centres not stated)	24.0	/	/	/	/	51.8*
O=C(C1CCN(CCCc2ccccc2)CC1)N(CCc1ccccc1)Cc1ccccc1	32.8	35.8*	21.6	26.8*	-51.8	6.4
COc1ccc(-c2nc(NC(=O)c3cnc(SC)nc3)sc2C)cc1F	-7.1	/	/	/	/	6.6
Cc1ccc(NC(=O)CSc2nc(-c3cccs3)cc(C(F)(F)F)n2)cc1	-62.6	/	/	/	/	8.2
CCc1ccc2[nH]c(=O)c(C(c3nnnn3Cc3ccccc3)N3CCCc4ccccc43)cc2c1 (configuration not stated)	66.4*	/	/	/	/	14.7
CCn1c(SCC(=O)N2CCN(c3ccc(F)cc3)CC2)nc2ccccc2c1=O	-40.9	0.5	2.6	-7.2	0.0	6.5
O=C1COc2ccc(S(=O)(=O)N3CCCC(CN4CCCC4=O)C3)cc2N1 (configuration not stated)	-32.1	/	/	/	/	5.0

Screens from PubChem.
